Measurements: paper PMC7611434 (Bioorganic chemistry, 2020)
pIC50: −log10 of the molar value. Where two headings read alike, the source gives them in different places.

What was measured:
[1] = test system: RUMH cells (renal cell carcinoma, c-MET-overexpressing); assay: cytotoxicity assay; format: cell-based, human; settings: for pIC50: read-out: IC50 cytotoxicity; for cytotoxic activity under hypoxia vs normoxia: 72 h, 1 % O2 vs 21 % O2
Method in brief: (§1)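 MTT (EZ4U) viability in H1993 or in-house-established RUMH cells in RPMI 1640 with 10% FCS. Cells were seeded at 3-6x10³/well and recovered 24 h, then given increasing concentrations of test compound (final DMSO <1%). Exposure was 24 h or 72 h at 21% O₂ (normoxia) or 1% O₂ (hypoxia). IC50 came from full dose-response curves; one representative experiment in triplicate, mean ± SD.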

[2] = test system: H2228 cells (non-small cell lung cancer, ALK-dependent); assay: cytotoxicity assay; format: cell-based, human; settings: for cytotoxic activity under hypoxia vs normoxia: H2228, 72 h, 1 % O2 vs 21 % O2; for pIC50: read-out: IC50 cytotoxicity
[3] = test system: H1993 cells (non-small cell lung cancer, c-MET-dependent); assay: cytotoxicity assay; format: cell-based, human; settings: for cytotoxic activity under hypoxia vs normoxia: H1993, 72 h, 1 % O2 vs 21 % O2; for pIC50: read-out: IC50 cytotoxicity
Method in brief: as §1

[4] = solubility in PBS; format: physicochemical
[5] = test system: H1993 tumor cell proliferation (Ki-67); assay: H1993 xenograft, immunohistochemistry of Ki-67 and tumor histology; format: in vivo, SCID mice; settings: 24 h
[6] = test system: HACAT (keratinocytes from human skin); assay: cytotoxicity in non-malignant cells; format: cell-based; settings: normoxic, 72 h
Method in brief: (§2)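 Non-malignant HACAT keratinocytes or HLF lung fibroblasts in RPMI 1640 with 10% FCS, under normoxia (37 °C, 21% O₂, 5% CO₂). Cells were seeded at 3-6x10³/well and recovered 24 h. They were then exposed for 72 h to increasing concentrations of test compound diluted from DMSO stock (final DMSO <1%). Viability was read by MTT (EZ4U), with IC50 fitted from full dose-response curves.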

[7] = target: c-MET phosphorylation in H1993 tumor tissue (Homo sapiens, UniProt P08581); assay: H1993 xenograft, immunohistochemistry of p-c-MET; format: in vivo; settings: 24 h, H1993 s.c. in SCID mice
Sequence of c-MET phosphorylation in H1993 tumor tissue (P08581 25-1390): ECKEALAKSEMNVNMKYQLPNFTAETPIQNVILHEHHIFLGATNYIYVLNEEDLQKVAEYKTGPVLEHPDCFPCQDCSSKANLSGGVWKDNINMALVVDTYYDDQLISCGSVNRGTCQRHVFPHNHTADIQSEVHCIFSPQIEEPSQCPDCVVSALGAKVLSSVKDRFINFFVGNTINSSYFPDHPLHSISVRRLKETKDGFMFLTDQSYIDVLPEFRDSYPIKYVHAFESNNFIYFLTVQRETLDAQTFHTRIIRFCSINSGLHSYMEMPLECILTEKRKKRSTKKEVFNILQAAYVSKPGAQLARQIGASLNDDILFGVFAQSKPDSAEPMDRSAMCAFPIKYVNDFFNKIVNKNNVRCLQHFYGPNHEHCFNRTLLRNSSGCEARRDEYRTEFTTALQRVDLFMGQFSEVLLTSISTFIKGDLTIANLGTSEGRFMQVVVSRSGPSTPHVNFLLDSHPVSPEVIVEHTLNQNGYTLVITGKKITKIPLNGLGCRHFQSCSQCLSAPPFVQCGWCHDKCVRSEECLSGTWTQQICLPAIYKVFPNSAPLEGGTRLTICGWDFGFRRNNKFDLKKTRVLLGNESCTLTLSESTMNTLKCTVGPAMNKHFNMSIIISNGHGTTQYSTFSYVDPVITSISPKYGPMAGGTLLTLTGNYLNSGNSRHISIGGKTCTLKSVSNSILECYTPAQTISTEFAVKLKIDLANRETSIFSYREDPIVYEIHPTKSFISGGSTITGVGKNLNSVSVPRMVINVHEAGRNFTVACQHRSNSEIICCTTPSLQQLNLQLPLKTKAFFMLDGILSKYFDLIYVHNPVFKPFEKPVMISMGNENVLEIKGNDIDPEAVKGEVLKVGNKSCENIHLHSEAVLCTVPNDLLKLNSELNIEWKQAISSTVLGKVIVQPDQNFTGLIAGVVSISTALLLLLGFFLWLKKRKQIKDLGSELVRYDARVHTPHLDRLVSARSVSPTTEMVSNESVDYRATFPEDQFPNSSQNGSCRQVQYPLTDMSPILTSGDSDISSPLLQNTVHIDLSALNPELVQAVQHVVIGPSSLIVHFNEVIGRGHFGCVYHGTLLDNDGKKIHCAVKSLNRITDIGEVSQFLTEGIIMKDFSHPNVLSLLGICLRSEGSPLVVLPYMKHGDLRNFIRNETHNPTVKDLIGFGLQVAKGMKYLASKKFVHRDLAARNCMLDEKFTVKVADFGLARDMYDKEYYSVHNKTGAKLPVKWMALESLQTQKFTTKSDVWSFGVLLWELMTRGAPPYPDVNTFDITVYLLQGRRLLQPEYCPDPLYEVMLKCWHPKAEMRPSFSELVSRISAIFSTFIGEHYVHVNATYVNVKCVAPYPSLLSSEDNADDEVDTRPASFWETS

[8] = test system: ERK 1/2 phosphorylation; assay: Western blot of ERK 1/2 phosphorylation in H1993 cells; format: cell-based, human; settings: H1993, 24 h
Method in brief: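 H1993 cells in RPMI 1640 with 10% FCS were plated at 8x10⁵ cells/dish and allowed 24 h recovery. They were exposed for 24 h to DMSO-diluted test compound (final DMSO <1%) at 21% or 1% O₂. Lysates were run on SDS-PAGE/PVDF and probed for p-ERK 1/2 (Thr202/Tyr204), ERK 1/2 and β-actin (all 1:1000), with HRP secondaries at 1:10000. Read-out: p-ERK/ERK ratio after β-actin normalisation.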

[9] = target: nitroreductase enzyme (E. coli) (Escherichia coli, UniProt P38489); settings: nitroreductase + NADH, pH 7.4, 37 °C, HPLC; for conversion of prodrug by nitroreductase: after 10 min
Sequence of nitroreductase enzyme (E. coli) (P38489 whole entry): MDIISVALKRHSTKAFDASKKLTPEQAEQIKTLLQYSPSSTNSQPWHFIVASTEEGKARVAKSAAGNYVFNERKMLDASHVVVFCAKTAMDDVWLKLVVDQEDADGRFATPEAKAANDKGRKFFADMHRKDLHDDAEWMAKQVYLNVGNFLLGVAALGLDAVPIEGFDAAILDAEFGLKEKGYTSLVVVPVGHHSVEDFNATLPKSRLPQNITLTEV

[10] = test system: ALK; settings: cell-free kinase assay
[11] = test system: HLF (fibroblasts from human lung); assay: cytotoxicity in non-malignant cells; format: cell-based; settings: normoxic, 72 h
Method in brief: as §2

[12] = stability down to pH 1; format: physicochemical; settings: down to pH 1, 24 h, 37 °C; data not shown
[13] = target: c-MET phosphorylation (Homo sapiens, UniProt P08581); assay: Western blot of c-MET phosphorylation in H1993 cells; format: cell-based; settings: H1993, 24 h
Sequence of c-MET phosphorylation (P08581 25-1390): as the sequence (P08581 25-1390) above

[14] = test system: c-MET; settings: cell-free kinase assay
[15] = stability assay in buffer, medium and serum; format: in vitro ADME; settings: pure serum (FCS), 37 °C, up to 72 h
[16] = RUMH, 24 h treatment, MTT, 1 % O2 or 21 % O2
[17] = H2228, 24 h treatment, MTT, 1 % O2 or 21 % O2
[18] = H1993, 24 h treatment, MTT, 1 % O2 or 21 % O2

Question: With `Cn1c(COP(=O)(NCCBr)NCCBr)cnc1[N+](=O)[O-]` [TH-302, reference compound] as the molecule, how does the pIC50 ([1]; Homo sapiens, 24 h) read?
Answer: < 4.60

Question: What about the “cytotoxic activity under hypoxia vs normoxia” value ([1]; RUMH) of the same molecule?
Answer: significant anticancer activity under low oxygen levels

Question: What about the “cytotoxic activity under hypoxia vs normoxia” value [2] of the same molecule?
Answer: significant anticancer activity under low oxygen levels

Question: And the pIC50 ([2]; Homo sapiens, NCI-H2228, 24 h)?
Answer: < 4.60

Question: And the “cytotoxic activity under hypoxia vs normoxia” value [3]?
Answer: significant anticancer activity under low oxygen levels

Question: What about the pIC50 ([3]; Homo sapiens, NCI-H1993, 24 h) of the same molecule?
Answer: < 4.60

Question: Which results are given for `C[C@@H](Oc1cc(-c2cnn(C3CCNCC3)c2)cnc1N)c1c(Cl)ccc(F)c1Cl` [crizotinib, reference compound]?
Answer: pIC50 ([1]; Homo sapiens, 24 h): ~4.70; solubility ([4]; phosphate-buffered saline): < 0.5 mg/mL; Ki-67 expression in tumor tissue ([5]; 50 mg/kg p.o., H1993 s.c. in SCID mice): slight impact; pIC50 ([3]; Homo sapiens, NCI-H1993, 24 h): ~4.70

Question: For `C[C@@H](Oc1cc(-c2cnn(C3CCNCC3)c2)cnc1NC(=O)OCc1cnc([N+](=O)[O-])n1C)c1c(Cl)ccc(F)c1Cl` [prodrug A, (1-methyl-2-nitro-1H-imidazol-5-yl)methyl (R)-(3-(1-(2,6-dichloro-3-fluorophenyl)ethoxy)-5-(1-(piperidin-4-yl)-1H-pyrazol-4-yl)pyridin-2-yl)carbamate*1.5TFA], which “cytotoxic activity under hypoxia vs normoxia” value ([1]; RUMH) is on record?
Answer: promising hypoxia-mediated activity

Question: What about the pIC50 [1, 16] of the same molecule?
Answer: < 4.60

Question: And the “activity against non-malignant cells in comparison to free crizotinib” value [6]?
Answer: distinctly reduced activity

Question: And the solubility ([4]; phosphate-buffered saline (PBS), room temperature)?
Answer: > 20 mg/mL

Question: And the “c-MET phosphorylation in tumor tissue” value ([7]; 38.5 mg/kg i.v., single dose)?
Answer: significant inhibition

Question: And the “level of p-c-MET in tumor tissue” value ([7]; 89.2 mg/kg p.o.)?
Answer: did not significantly change

Question: And the “inhibition of ERK 1/2 phosphorylation signal” value ([8]; hypoxia (1 % O2), 5 μM)?
Answer: ~ 60%

Question: What about the “inhibition of ERK 1/2 phosphorylation signal” value ([8]; hypoxia (1 % O2), 10 μM) of the same molecule?
Answer: ~ 80%

Question: And the “inhibition of ERK 1/2 phosphorylation signal” value ([8]; normoxia (21 % O2), 5 μM)?
Answer: < 10%

Question: What about the “cell proliferation (Ki-67) in tumor tissue” value ([5]; 38.5 mg/kg i.v., single dose, H1993 s.c. in SCID mice) of the same molecule?
Answer: inhibition of cell proliferation

Question: What about the “tumor histology (tumor:stroma ratio)” value ([5]; 38.5 mg/kg i.v., single dose, data not shown) of the same molecule?
Answer: reduction of the tumor:stroma ratio

Question: What about the “Ki-67 expression in tumor tissue” value ([5]; 89.2 mg/kg p.o., H1993 s.c. in SCID mice) of the same molecule?
Answer: did not significantly change

Question: And the “cytotoxic activity under hypoxia vs normoxia” value [2]?
Answer: similarly active

Question: And the pIC50 [2, 17]?
Answer: < 4.60

Question: And the “release of crizotinib as main product” value [9]?
Answer: about 80%

Question: And the “conversion of prodrug by nitroreductase” value [9]?
Answer: complete conversion

Question: What about the “lower inhibitory potential compared to crizotinib (IC50 ratio)” value (shortened to “lower inhibitory potential … (IC50 ratio)”) [10] of the same molecule?
Answer: 42 fold

Question: And the “activity against non-malignant cells in comparison to free crizotinib” value [11]?
Answer: distinctly reduced activity

Question: What about the “stability at low pH” value [12] of the same molecule?
Answer: confirmed the stability

Question: And the “inhibition of c-MET phosphorylation” value ([13]; hypoxia (1 % O2), 5 μM)?
Answer: 40%

Question: What about the “inhibition of c-MET phosphorylation” value ([13]; hypoxia (1 % O2), 10 μM) of the same molecule?
Answer: 70%

Question: What about the “inhibition of c-MET phosphorylation” value ([13]; normoxia (21 % O2), up to 10 μM) of the same molecule?
Answer: < 10%

Question: And the “cytotoxic activity under hypoxia vs normoxia” value [3]?
Answer: promising hypoxia-mediated activity

Question: And the pIC50 [3, 18]?
Answer: < 4.60

Question: And the “lower inhibitory potential … (IC50 ratio)” value [14]?
Answer: 33 fold

Question: And the “stability in pure serum” value [15]?
Answer: no significant degradation

Question: For `C[C@@H](Oc1cc(-c2cnn(C3CCNCC3)c2)cnc1NCc1cnc([N+](=O)[O-])n1C)c1c(Cl)ccc(F)c1Cl` [prodrug B, (R)-3-(1-(2,6-dichloro-3-fluorophenyl)ethoxy)-N-((1-methyl-2-nitro-1H-imidazol-5-yl)methyl)-5-(1-(piperidin-4-yl)-1H-pyrazol-4-yl)pyridin-2-amine *2TFA], which IC50 cytotoxicity [1, 16] is on record?
Answer: distinct anticancer activity in a range similar to crizotinib

Question: What about the IC50 cytotoxicity [2, 17] of the same molecule?
Answer: distinct anticancer activity in a range similar to crizotinib

Question: And the “release of crizotinib as main product” value [9]?
Answer: no formation of crizotinib

Question: What about the “conversion of prodrug by nitroreductase” value [9] of the same molecule?
Answer: could not be activated

Question: And the “lower inhibitory potential … (IC50 ratio)” value [10]?
Answer: > 143 fold

Question: What about the IC50 cytotoxicity [3, 18] of the same molecule?
Answer: distinct anticancer activity in a range similar to crizotinib

Question: What about the “lower inhibitory potential … (IC50 ratio)” value [14] of the same molecule?
Answer: 64 fold
